# Compounds with a hit are over-represented: about 2.2% of the library has one in this group of screens.
# FLuc inhib CS: counter-screen for luciferase assay inhibitors: firefly luciferase inhibition. 1.5% of 200,000 active. ATPLite firefly luciferase biochemical luminescence, 10 min. inhibition, % at 10 µM;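 active = inhibition above about 50% when tested at 10 µM, limit read from the data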
# Target sequence (P08659 whole entry, looked up): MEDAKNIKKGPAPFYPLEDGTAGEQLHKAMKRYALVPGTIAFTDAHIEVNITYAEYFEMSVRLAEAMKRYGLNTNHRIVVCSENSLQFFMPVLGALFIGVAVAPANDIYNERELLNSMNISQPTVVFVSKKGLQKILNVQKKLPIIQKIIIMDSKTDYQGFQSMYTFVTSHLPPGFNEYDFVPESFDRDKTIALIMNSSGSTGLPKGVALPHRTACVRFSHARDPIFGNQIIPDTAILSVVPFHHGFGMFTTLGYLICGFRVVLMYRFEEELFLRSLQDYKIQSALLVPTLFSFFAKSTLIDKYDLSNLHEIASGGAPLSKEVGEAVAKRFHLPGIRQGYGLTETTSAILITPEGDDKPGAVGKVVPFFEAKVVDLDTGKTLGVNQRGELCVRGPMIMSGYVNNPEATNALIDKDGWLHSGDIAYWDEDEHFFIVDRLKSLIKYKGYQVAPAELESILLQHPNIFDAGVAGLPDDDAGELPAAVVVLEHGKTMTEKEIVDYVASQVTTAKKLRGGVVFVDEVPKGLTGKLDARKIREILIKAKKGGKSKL
# FLuc act counter: affects firefly luciferase, flagging false hits in luciferase stimulation screens. P08659. ATPlite luciferase biochemical, luminescence, 10 min; 0 = ATP-free wells, 1 = DMSO control. activation factor at 10 µM. 200,000 tested, under 10 active. AID 1027;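 active = luciferase activation factor, scaled between plate controls, of at least 2 with compound at 10 µM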
#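 Assay system: Luciferase/luciferin detection reagent, cell-free biochemical luciferase assay / Read-out: luciferase activation / Benchmarks: No-ATP low control, compound-free enzyme-plus-ATP high control / Medium: PBS buffer for ATP / Detection: luminescence measurement of luciferase light output / Schedule: 10 min at ambient temperature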
# STAT3 blocker: STAT3 signaling inhibition. U3A cells, IL-6 STAT3-luciferase reporter, luminescence; host cell line lacks STAT1. inhibition, % at 5.5 µM. 0.89% of 190,000 active. AID 862;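 active = inhibition above the mean inhibition across all screened compounds plus 3 SD, cut at about 44% in these data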
# HSP90 inh: inhibitors of HSP90 luciferase refolding in rabbit reticulocyte lysate | 0.91% of 290,000 active | luciferase refolding luminescence, 3 h | AID 1789 | inhibition, % at 5.6 µM;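 active = inhibition above the screen-wide mean plus 3 SD, computed separately per campaign, cut at about 16% in these data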;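 also: inhibitors lower the luminescence because luciferase stays unfolded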
# TRAIL sens C8: sensitizes caspase-8 expressing cells to TRAIL | NB7+C8 cells + TRAIL, ATPlite viability luminescence | inhibition (viability loss, TRAIL sensitization), % at 10 µM | 1% of 360,000 active;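 active = compounds causing at least 50% loss of cell viability in the single-dose screen, relative to plate controls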
# PPC-1+TRAIL kill: kills PPC-1 cancer cells in the presence of TRAIL | PPC-1 cells + TRAIL, ATPLite viability luminescence | 0.41% of 220,000 active | cell killing (% activity), % at 4 µM or 5 µM | AID 1443;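 active = cell killing above 50% in the first pass at 4 µM, then a duplicate retest at 5 µM averaging 50% or more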
# A number is an active result; n = inactive; x = no result given; ! = a repeat was not active.
SMILES,FLuc inhib CS,FLuc act counter,STAT3 blocker,HSP90 inh,TRAIL sens C8,PPC-1+TRAIL kill
Cn1cc([N+](=O)[O-])c(C(=O)N2CCCCCC2)n1,x,x,x,n,n,x
CCN(CC)c1ncnc2c1ncn2[C@H]1CN(Cc2cccnc2)C[C@@H](CO)O1,x,x,x,x,n,x
CC(C)(C)OC(=O)NCCCC[C@H](NC(=O)c1[nH]cnc1C(=O)Nc1ccccc1)C(=O)OC(C)(C)C,x,x,x,x,58.8,n
O=S(=O)(c1cccc2ccccc12)N1CCC2CC1c1cc(-c3ccc4c(c3)OCO4)ccc12 (configuration not stated),x,x,x,x,n,x
COc1cc(NCCCCCCN)c2ncccc2c1OC,x,x,x,x,n,x
Cc1ccc(C(=O)Nc2ccccc2C(=O)NC(Cc2ccccc2)C(=O)O)cc1 (configuration not stated),n,n,n,n,n,n
O=C(CSc1ncnc2nc[nH]c12)c1ccc(Cl)cc1,x,x,x,n,74.4,x
CC(C)Nc1ncnc2c1cnn2-c1ccccc1,79,n,n,n,n,x
N#CC1=C(N)Oc2n[nH]c(-c3ccccc3)c2C1c1ccsc1 (configuration not stated),n,n,n,n,n,n
CCC(=O)Nc1cc(OC)c(NC(=S)Nc2ccccc2CC)cc1OC,x,x,x,x,n,x
CSc1ncnc2c1ncn2CCCNCCCN1CCCC1=O,x,x,x,x,n,x
CCc1nnc(NC(=O)c2nc(S(=O)(=O)Cc3ccccc3)ncc2Cl)s1,x,x,x,n,94,x
CCOC(=O)C(NCCc1ccccc1)(NC(=O)CC)C(F)(F)F (configuration not stated),n,n,n,n,n,n
NS(=O)(=O)c1ccc(NNC(=O)c2sccc2Cl)cc1,x,x,x,n,n,n
CC1(C)CNC(=O)c2sc(NC(=O)c3ccccc3)nc2C1,n,n,n,n,n,n
CN(Cc1ccccc1)S(=O)(=O)c1ccc(Cl)c(C(=O)NCCCN2CCOCC2)c1,x,x,x,x,n,x
Cc1ccc(-c2cc(-c3ccccc3)no2)cc1,x,x,x,x,55.2,x
O=C(COC(=O)c1cccnc1Cl)NCC1CCCO1 (configuration not stated),n,n,n,n,n,n
COc1ccc(/C=N/Nc2nc(-c3cccnc3)nc3ccccc23)cc1OC,x,x,x,n,n,n
CN(C)CCNc1ncnc2c1cnn2-c1ccc(Cl)cc1,n,n,n,n,n,n
CCC(CO)Nc1ncnc2c1cnn2-c1ccc(Cl)cc1 (configuration not stated),n,n,n,27,n,n
O=c1[nH]c(/C(=N\O)c2ccccc2)no1,n,n,n,n,73,n
c1ccc2nc(-c3ccncc3)ccc2c1,n,n,n,n,n,n
Cc1ccc2c(c1)c1c(c(=O)n(-c3ccccc3C)c(=O)n1CC(=O)NCC1CCCO1)n2C (configuration not stated),x,x,x,n,n,x
COc1ccc(-c2cc(C(=O)OCC(=O)N3CCOCC3)c3ccccc3n2)cc1,x,x,x,x,62,x
SMILES,FLuc inhib CS,FLuc act counter,STAT3 blocker,HSP90 inh,TRAIL sens C8,PPC-1+TRAIL kill
CCC(=O)c1ccc(/C=C/c2nc3ccccc3n2C)o1,79,n,n,n,51,n
CCOc1ccc(NC(=O)[C@H](Cc2ccccc2)NC(=O)C2CCNCC2)cc1,x,x,x,n,n,x
CC1(C)CC(=O)c2sc(NC(=O)c3ccc4ncsc4c3)nc2C1,55,n,n,n,n,n
CN(C)CCCN(C(=O)c1ccc(C(=O)c2ccccc2)cc1)c1nc2cc3c(cc2s1)OCO3,x,x,x,n,53,x
Clc1ccc(/C=N/NC2=Nc3cccc4cccc2c34)cc1,n,n,n,n,n,n
O=C(NC1=NCCS1)c1sc2ccccc2c1Cl,56.4,n,n,n,n,n
CSc1n[nH]c(NCc2ccc(C)cc2)n1,59.7,n,n,n,n,n
CCCCCCCCCC[n+]1cccc2c3ccccc3ccc21,n,n,87,n,n,n
CCn1c(-c2cc(-c3ccc(C)c(C)c3)nc3ccccc23)n[nH]c1=S,53,n,n,n,x,n
O=[N+]([O-])c1c(Nc2ccccn2)cc(Cl)c2nonc12,x,x,x,n,85,n
COC(=O)[C@@]12C[C@@H](CC(=O)NCC34CC5CC(CC(C5)C3)C4)C(=O)N(Cc3ccccc3)C1=CCC(C)(C)C2,x,x,x,x,n,x
Cc1ccc([C@H]2C[C@@H](O)[C@H](n3cc(-c4ccc(F)cc4)nn3)CN2C(=O)C2CCCCC2)cc1,x,x,x,x,n,x
CN=c1scc(-c2ccccc2F)n1/N=C/c1ccc[nH]1,97,n,110,85,88,n
Cc1cc(-c2ccc(N3CCOCC3)cc2)nc2ccccc12,71,n,n,n,65,n
O=C(O)/C=C/c1cccc(NC(=O)c2ccc(Cl)cc2)c1,68,n,n,n,n,x
O=C(c1ccc2noc(-c3ccccc3)c2c1)N1CCN(c2ccccc2)CC1,x,x,x,x,n,x
COc1ccc(CNC(=O)N2CCc3ccccc3C2)cc1Cl,x,x,x,16,n,x
CCc1ccc(/C(C)=N/NC(=O)c2ccccn2)cc1,n,n,n,n,n,n
Cc1c(C(=O)Nc2cccc([N+](=O)[O-])c2)csc1-c1ccccc1,n,n,n,n,57,n
COc1cccc2cc(C(=O)Nc3cccc(C)n3)c(=O)oc12,54,n,x,x,n,n
O=C(CCc1nc(-c2ccccc2)no1)NCc1ccco1,n,n,n,n,n,n
CCOc1ccc(-c2cc(C(=O)NCCCn3ccnc3)c3ccccc3n2)cc1,n,n,n,n,n,n
COc1ccc(N=[N+]([O-])c2ccc(OC)cc2)cc1,x,x,x,x,67,x
CCOc1ccc(-c2cc(C(=O)NCCCN3CCN(CC)CC3)c3ccccc3n2)cc1,67,n,n,n,n,n
O=C(Nc1ccc(CN2CCOCC2)cc1)c1ccc(Cl)cc1,x,x,x,n,n,x
SMILES,FLuc inhib CS,FLuc act counter,STAT3 blocker,HSP90 inh,TRAIL sens C8,PPC-1+TRAIL kill
O=[N+]([O-])c1nn(-c2ccc3c(c2)OCCO3)n(O)c1=NC1CCCCC1,n,n,n,n,n,n
CN1C=C/C(=C\c2cc[n+](C)c3ccccc23)c2ccccc21,n,n,n,17,n,x
Cc1ccc(C(=O)Nc2cccc(C(F)(F)F)c2)cc1NC(=O)c1nccnc1N,x,x,x,x,54!,n
O=c1[nH]c2ccccc2cc1-c1nnn(-c2ccc(F)cc2)n1,64.8,n,x,n,61.9,n
CCn1nc(C(=O)OCC(=O)c2cc(C)n(Cc3cccs3)c2C)c2ccccc2c1=O,58,n,n,33,n,n
Cc1c(C(=O)NC2=NCCS2)oc2ccccc12,51.0,n,n,n,n,n
O=C(Nc1ccc(N2CCOCC2)c(F)c1)c1cccs1,x,x,x,n,56.2,x
O=C(/C=C/c1ccccc1)c1ccccn1,71,n,n,n,n,n
COc1ccccc1C=NNC(=O)NN=Cc1ccccc1OC,x,x,x,x,65,x
C=CCNC(=O)c1ccc(NC(=O)C2=CSCCO2)cc1,x,x,x,17,n,x
C=CCn1c(C)cc(C(=O)COC(=O)c2n[nH]c(=O)c3ccccc23)c1C,x,x,x,x,69,x
O=C1/C(=C/c2cccs2)Sc2ccccc21,68,n,n,n,n,n
Cc1ccc(S(=O)(=O)NC2CCCCCCC2)cc1,x,x,x,n,n,x

# Screens as filed in PubChem.
